Screening data from PubChem BioAssay.
The list is not random: actives were taken first. Their share in the collection is about 2.2%.
Tn6 DDE FP: DD(E)-Tn6 binding inhibition, primary FP screen; Fibrin DD(E) TRITC-Tn6 fluorescence polarization displacement; 0.21% of 370,000 active; inhibition, % at 8.3 µM; AID 720509; P02675;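 active = inhibition above a per-campaign cutoff: mean of compounds within control limits plus 3 SD, cut at about 15% in these data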
Tn7 DDE FP: DD(E)-Tn7 binding inhibition, primary FP screen; 0.13% of 370,000 active; P02675; AID 720508; FP displacement of FITC-Tn7 peptide from fibrin DD(E); 0% = median of compound wells per plate; inhibition, % at 8.3 µM;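 active = inhibition above the mean of compounds falling within the control limits plus 3 SD of them, cut at about 14% in these data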
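Assay system: human fibrin DD(E). Input: DD(E) 2 µM final. Medium: Tris buffer with calcium and detergent, pH 7.8. Compound dosing: single point at 8.3 µM. Timing: 10 min plus 3 h, room temperature. Technique: fluorescence polarization of the labelled Tn7 tracer. Read-out: percent inhibition. Replicates: singlicate testing.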
Neddyl block: blocks human cullin neddylation; P61081+Q13564; 0.58% of 360,000 active; AID 651699; TR-FRET cullin neddylation, biochemical; calls only at 25 µM; in the data active = inhibition above about 36%
MT1-MMP act inh: blocks activation of human MT1-MMP; P50281; HT1080 RFP-PRO-GFP cells, GFP/RFP ratio fluorescence, overnight; percent of plate control window, DMSO zero; GFP/RFP ratio change, % at 20 µM; 0.061% of 360,000 active;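 active = GFP/RFP ratio change of at least 30% with cell ATP level not reduced by more than half and red fluorescence within 50% of control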
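Compound: 20 µM single dose, 1% DMSO / System: HT1080 RFP-PRO-GFP cells / Controls: DMSO and RFP-L50D-GFP cell wells / Read-out basis: GFP/RFP fluorescence ratio / Schedule: overnight compound exposure at 37 °C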
KLK7 zymogen act: activates the human kallikrein-7 zymogen; P49862; purified proKLK7, EDANS-DABCYL substrate fluorescence; 100% is mature enzyme control, 0% vehicle; activation, % at 7 µM; 0.9% of 370,000 active; AID 652039;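 active = activation above the mean of all tested compounds plus 3 SD, computed per campaign excluding outliers beyond control limits, cut at about 13% in these data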
Target sequence (P49862 whole entry, looked up): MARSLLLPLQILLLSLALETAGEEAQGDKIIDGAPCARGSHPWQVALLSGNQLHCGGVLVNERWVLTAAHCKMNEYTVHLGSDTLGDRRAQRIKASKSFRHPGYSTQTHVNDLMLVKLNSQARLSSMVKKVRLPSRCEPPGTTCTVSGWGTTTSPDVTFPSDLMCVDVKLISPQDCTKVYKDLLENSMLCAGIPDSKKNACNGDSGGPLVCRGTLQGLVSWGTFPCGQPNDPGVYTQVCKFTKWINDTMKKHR
SKN-1 block: inhibitors of C. elegans SKN-1; inhibition, % at 21.8 µM; AID 624304; 0.49% of 360,000 active; C. elegans VP596 Pgst-4::GFP/RFP ratio, acrylamide-induced, 24 h;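 active = interference check ratio from 0.5 to 1.5 plus GFP to RFP signal ratio inhibition reaching or exceeding a fixed threshold, cut at about 30% in these data, passing the limit was not always enough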
Tn6 DDE ctr: counter-screen hit for Tn6 peptide-fibrin DD(E) binding disruption. shares compounds with Tn6 DDE FP. TRITC-Tn6 fluorescence polarization displacement; 0% = median of compound wells, not DMSO. inhibition, % at 8.3 µM. 2% of 680 active. AID 720621;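 active = inhibition above the mean of test compounds lying between the control limits plus 3 SD of those, cut at about 14% in these data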
DDE Tn6 confirm: confirmation of inhibitors of Tn6 binding to human fibrin DD(E). shares compounds with Tn6 DDE FP. FP displacement of TRITC-Tn6 peptide from DD(E); 0% = per-plate median of test wells. inhibition, % at 8.3 µM. 10% of 680 active. AID 720631;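 active = inhibition above the mean of compounds lying within the control limits plus 3 SD, cut at about 16% in these data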
A number is an active result; n = inactive; x = not tested or not shown; + = active, no number.

SMILES | Tn6 DDE FP | Tn7 DDE FP | Neddyl block | MT1-MMP act inh | KLK7 zymogen act | SKN-1 block | Tn6 DDE ctr | DDE Tn6 confirm
O=C(CNc1cccc2ccccc12)N/N=C/c1ccc(C(=O)O)cc1 | n | n | n | n | n | n | x | x
CC1(C)c2ccccc2N2CCC(=O)NC21/C=C/c1ccco1 (stereo not drawn) | 17 | n | n | n | n | n | n | n
CCCCC(CC)C(=O)N1CCN(C(=O)c2ccco2)CC1 (stereo not drawn) | 16.6 | n | n | n | n | n | n | n
N#CC1(C#N)C(c2ccccc2)OC23CCCCC2C1(C#N)C(=N)O3 (stereo not drawn) | n | n | x | n | n | n | x | x
Cc1cccc(C(=O)NCC(=O)NCC2COc3ccccc3O2)c1 (stereo not drawn) | n | n | n | n | n | n | x | x
Cc1cc(CN(C)C(=O)CC2C(=O)NCCN2Cc2ccc(-c3ccccc3)cc2)on1 (stereo not drawn) | 15.9 | n | n | x | n | n | n | n
C/C(=N\NC(=O)c1ccc(CN2CCOCC2)cc1)c1ccc(NC(=O)c2ccccc2)cc1 | n | n | n | n | n | n | x | x
COC(=O)c1cc(S(=O)(=O)n2nc(C)c(Br)c2C)c(Cl)cc1Cl | n | n | n | n | n | n | x | x
CC1CN(C(=O)c2ccc(COc3ccccc3Br)o2)CC(C)O1 (stereo not drawn) | 21 | n | n | n | n | n | n | n
COC(=O)c1cn(Cc2c(C)cc(C)cc2C)nn1 | n | n | n | n | n | n | x | x
COc1ccc(NC(=O)c2oc3ccccc3c2NC(=O)COc2ccccc2OC)c(OC)c1 | 17.9 | n | n | n | n | n | n | n
Cc1ccc2nc(NCc3ccccc3)[nH]c2c1 | n | n | n | n | n | n | x | x
O=C(NC1CC1)c1cccc2c1C(=O)c1ccc(N3CCC(N4CCCCC4)CC3)cc1S2(=O)=O | 18 | n | n | n | n | n | n | n
CCn1c(CSc2ncn[nH]2)nc2cc(C(=O)O)ccc21 | n | n | n | n | n | n | x | x
COc1ccc(NC(=O)CSCC(=O)Nc2sccc2C#N)cc1 | 16 | n | n | n | n | n | n | n
COc1cccc(NC(=S)NCc2ccc(F)cc2)c1 | n | n | n | n | n | n | x | x
CCC(CNc1cc(OC)cc2cccnc12)NC1CCCCC1 (stereo not drawn) | 33 | n | n | n | n | n | n | n
COc1ccc2c(c1)OC(O)(C(F)F)CC2=O (stereo not drawn) | n | n | n | n | n | n | x | x
Nc1cccc2c1C(=O)N(C(=O)/C=C/c1cccc(F)c1)C2=O | n | n | x | n | n | n | x | x
COc1ccc(C)cc1S(=O)(=O)N1CCN(c2ccccc2)CC1 | 16 | n | n | n | n | n | n | n
Nc1ccccc1SCc1csc(-c2ccc(Cl)cc2)n1 | n | n | n | n | n | n | x | x
COC(=O)/C(=C/Nc1ccc(O)cc1)[N+](=O)[O-] | 46 | n | n | n | n | n | n | n
CC(=O)COc1ncnc2c(Cl)cc(Cl)cc12 | n | n | n | n | n | n | x | x
CCOC(=O)C1=C(C)NC2=C(C1c1ccc([N+](=O)[O-])cc1)S(=O)(=O)c1ccccc12 (stereo not drawn) | n | n | n | n | n | n | x | x
Cc1ccccc1-c1noc(-c2ccc(Cl)cc2)n1 | n | n | n | n | n | n | x | x
SMILES | Tn6 DDE FP | Tn7 DDE FP | Neddyl block | MT1-MMP act inh | KLK7 zymogen act | SKN-1 block | Tn6 DDE ctr | DDE Tn6 confirm
COc1cc(CCC(=O)OCC(=O)Nc2c(C)cccc2C(C)C)cc(OC)c1OC | 16 | n | n | n | n | n | n | n
Cc1ccccc1NC(=O)c1ccccc1NC(=O)c1ccco1 | 16 | n | n | n | n | n | n | n
CCN(CC)S(=O)(=O)c1cc(C(=O)O)c(Cl)cc1Cl | n | n | n | n | n | n | x | x
CCC[C@@H](CN[C@@H](CNC)[C@H](C)CC)NCC1CCC(C(C)(C)C)CC1 (stereo partly drawn) | n | n | n | n | n | n | x | x
COc1ccc(C(CCN2CCCC2)c2c(OC)cc(OC)c3c(-c4ccccc4)cc(=O)oc23)cc1 (stereo not drawn) | n | n | n | n | n | n | x | x
O=C(CN(Cc1ccco1)S(=O)(=O)c1ccccc1)N/N=C/c1cccc(O)c1 | 16 | n | n | n | n | n | n | n
Cc1cc2ncc(S(=O)(=O)C(C)(C)C)c(N)n2n1 | 17 | n | n | n | n | n | n | n
Cc1cccc(NS(=O)(=O)c2ccc3[nH]c(=O)cc(C(=O)OC(C)C(=O)Nc4ccc([N+](=O)[O-])cc4)c3c2)c1 (stereo not drawn) | 50 | n | n | n | n | n | n | n
Cn1cc(CN2CCCC(C(=O)Nc3cccc(-n4cccn4)c3)C2)cn1 (stereo not drawn) | n | n | n | n | n | n | x | x
CCOc1ccc(C(=O)Nc2cc(-c3nc4ccccc4[nH]3)ccc2Cl)cc1[N+](=O)[O-] | 25 | n | n | n | n | n | n | n
CS(=O)(=O)c1ccc([C@@H](O)[C@@H](CF)NC(=O)C(Cl)Cl)cc1 | n | n | n | n | n | n | x | x
CC(=O)N1CCSc2ccc(S(=O)(=O)NCCc3ccc(C)cc3)cc21 | n | n | n | n | n | n | x | x
CC(=O)Nc1ccc(S(=O)(=O)NCc2ccc3c(c2)cc(C)n3C)cc1 | 62 | n | n | n | n | 50 | n | n
CCN1C(=O)CC(N2CCN(CC(=O)NC(C)C)CC2)C1=O (stereo not drawn) | 16 | n | n | n | n | n | n | n
Brc1ccc(-c2cn3ccccc3n2)cc1 | n | n | n | n | n | n | x | x
O=C(CCS(=O)(=O)c1ccc(Cl)cc1)N1CCN(c2ccc(F)cc2)CC1 | 18.4 | n | n | n | n | n | n | n
Cc1ccc(OCCC(=O)NNC(=O)c2ccc(Br)cc2)cc1 | n | n | n | n | n | n | x | x
Cc1ccc(NC(=O)Cc2nc(CCl)cs2)cc1 | 15 | n | n | n | n | n | n | n
Cc1cc(Br)cn2c(Cc3ccsc3)c(-c3cccc(Cl)c3)nc12 | 18 | n | n | n | n | n | n | n
